Test results reported in ChEMBL document CHEMBL4414574, “Structure-Based Discovery and Development of a Series of Potent and Selective Bromodomain and Extra-Terminal Protein Inhibitors” (J Med Chem, 2019).
The source made the active and inactive calls. The rule behind the calls is not given here.

What was measured:
[1] = molecular target: Histone acetyltransferase p300 (Homo sapiens) (UniProt Q09472); assay: Inhibition of EP300 (unknown origin) at 1 uM
Procedure, shortened: (§1)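 Bromodomain binding panel (32 bromodomains) screened at 1 μM; primary binding read-out reported as percent of control, lower values meaning stronger binding.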

[2] = Metabolic stability in human liver microsomes at 1 uM preincubated for 5 mins followed by NADPH addition and measured after 5 to 30 mins by LC/MS/MS analysis; type: ADME, Microsome
Procedure, shortened: (§2)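 Liver microsomes (0.5 mg/mL) preincubated 5 min at 37 °C with 1 μM compound in 0.1 M phosphate buffer pH 7.4 containing 1 mM EDTA and 5 mM MgCl2; started with 1 mM NADPH; sampled at 0, 5, 10 and 30 min; quenched with cold acetonitrile; parent remaining quantified by LC/MS/MS.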

[3] = molecular target: T1, Bromodomain-containing protein 4 (Homo sapiens, UniProt O60885); assay: Inhibition of BRD4 bromodomain 2 (unknown origin)
Cytochrome P450 1A2 = molecular target: T2, Cytochrome P450 1A2 (Homo sapiens, UniProt P05177); assay: Time-dependent inhibition of CYP1A2 in human liver microsomes at 10 uM using phenacetin as substrate preincubated up to 30 mins followed by NADPH generating system addition and measured after 10 mins; type: ADME
T2 sequence (P05177 whole entry): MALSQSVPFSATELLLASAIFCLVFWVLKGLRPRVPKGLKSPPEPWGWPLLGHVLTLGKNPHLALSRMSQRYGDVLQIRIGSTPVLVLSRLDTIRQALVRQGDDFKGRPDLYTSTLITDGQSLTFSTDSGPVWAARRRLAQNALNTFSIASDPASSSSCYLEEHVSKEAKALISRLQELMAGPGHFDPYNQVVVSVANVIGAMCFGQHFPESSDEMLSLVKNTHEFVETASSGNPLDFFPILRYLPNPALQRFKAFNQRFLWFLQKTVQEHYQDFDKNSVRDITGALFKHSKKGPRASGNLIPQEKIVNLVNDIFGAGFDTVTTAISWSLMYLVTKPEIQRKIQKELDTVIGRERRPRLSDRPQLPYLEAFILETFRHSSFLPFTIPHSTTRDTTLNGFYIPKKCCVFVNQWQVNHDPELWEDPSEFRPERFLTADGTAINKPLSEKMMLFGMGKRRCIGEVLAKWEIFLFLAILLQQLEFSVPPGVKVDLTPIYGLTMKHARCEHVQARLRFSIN
Procedure, shortened: (§3)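 Human liver microsomes 0.2 mg/mL, 100 mM phosphate pH 7.4, 10 μM test compound, preincubated 0, 5, 10 and 30 min at 37 °C; then NADPH plus probe cocktail (5 μM midazolam, 50 μM testosterone, 5 μM dextromethorphan, 10 μM diclofenac, 50 μM phenacetin, 50 μM S-(+)-mephenytoin) added; 10 min reaction; kobs in units of 10^-4/min.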

Cytochrome P450 3A4 = Cytochrome P450 3A4 (Homo sapiens, UniProt P08684); assay: Time-dependent inhibition of CYP3A4 in human liver microsomes at 10 uM using midazolam or testosterone as substrate preincubated up to 30 mins followed by NADPH generating system addition and measured after 10 mins; type: ADME; procedure, shortened: as §3
Cytochrome P450 3A4, sequence (P08684 whole entry): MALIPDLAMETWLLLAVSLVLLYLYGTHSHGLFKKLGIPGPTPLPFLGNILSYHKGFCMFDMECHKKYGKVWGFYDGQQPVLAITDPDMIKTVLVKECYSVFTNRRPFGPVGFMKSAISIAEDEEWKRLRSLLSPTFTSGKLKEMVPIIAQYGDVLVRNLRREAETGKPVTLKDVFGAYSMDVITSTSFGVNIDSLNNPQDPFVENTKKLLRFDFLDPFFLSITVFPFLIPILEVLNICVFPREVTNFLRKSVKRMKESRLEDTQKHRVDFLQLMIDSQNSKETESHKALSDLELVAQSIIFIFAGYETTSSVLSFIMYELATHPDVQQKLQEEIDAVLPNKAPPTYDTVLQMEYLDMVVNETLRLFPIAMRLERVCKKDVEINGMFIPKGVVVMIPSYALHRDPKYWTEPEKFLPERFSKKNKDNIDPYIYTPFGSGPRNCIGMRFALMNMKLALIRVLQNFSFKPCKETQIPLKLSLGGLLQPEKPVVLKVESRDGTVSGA

[4] = Metabolic stability in mouse liver microsomes at 1 uM preincubated for 5 mins followed by NADPH addition and measured after 5 to 30 mins by LC/MS/MS analysis; type: ADME, Microsome; procedure, shortened: as §2
[5] = molecular target: T1, Bromodomain-containing protein 4; assay: Displacement of 5-FITC labelled (+)-JQ1 from His6-tagged human BRD4 bromodomain 1 expressed in Escherichia coli BL21(DE3) )-codon plus-RIL cells incubated for 4 hrs in dark condition by fluorescence anisotropy binding assay
[6] = molecular target: Bromodomain-containing protein 2 (Homo sapiens) (UniProt P25440); assay: Inhibition of BRD2 bromodomain 2 (unknown origin); procedure, shortened: as §1
Bromodomain-containing protein 2 (Homo sapiens), sequence (P25440 whole entry, looked up): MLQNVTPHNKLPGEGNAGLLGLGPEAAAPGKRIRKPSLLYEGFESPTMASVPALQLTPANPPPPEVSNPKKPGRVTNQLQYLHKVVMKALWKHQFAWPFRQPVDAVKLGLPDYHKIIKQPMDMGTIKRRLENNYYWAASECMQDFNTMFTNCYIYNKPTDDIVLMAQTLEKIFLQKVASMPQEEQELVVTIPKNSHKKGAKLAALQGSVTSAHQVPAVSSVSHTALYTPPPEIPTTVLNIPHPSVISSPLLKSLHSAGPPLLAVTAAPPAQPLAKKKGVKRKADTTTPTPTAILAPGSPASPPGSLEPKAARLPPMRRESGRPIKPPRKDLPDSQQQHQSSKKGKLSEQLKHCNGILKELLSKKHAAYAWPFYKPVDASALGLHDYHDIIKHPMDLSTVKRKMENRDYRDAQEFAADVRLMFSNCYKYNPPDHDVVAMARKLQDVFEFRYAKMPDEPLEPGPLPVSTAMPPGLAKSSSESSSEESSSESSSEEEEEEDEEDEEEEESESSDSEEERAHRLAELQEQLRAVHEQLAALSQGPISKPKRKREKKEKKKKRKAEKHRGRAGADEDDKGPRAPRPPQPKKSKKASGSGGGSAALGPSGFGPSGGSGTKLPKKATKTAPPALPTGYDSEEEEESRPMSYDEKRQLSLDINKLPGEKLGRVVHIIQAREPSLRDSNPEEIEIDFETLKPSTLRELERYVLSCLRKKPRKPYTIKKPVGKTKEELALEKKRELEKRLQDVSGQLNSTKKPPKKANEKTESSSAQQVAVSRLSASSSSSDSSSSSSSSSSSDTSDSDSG

Cytochrome P450 2D6 = Cytochrome P450 2D6 (Homo sapiens, UniProt P10635); assay: Time-dependent inhibition of CYP2D6 in human liver microsomes at 10 uM using dextromethorphan as substrate preincubated up to 30 mins followed by NADPH generating system addition and measured after 10 mins; type: ADME; procedure, shortened: as §3
Cytochrome P450 2D6, sequence (P10635 whole entry): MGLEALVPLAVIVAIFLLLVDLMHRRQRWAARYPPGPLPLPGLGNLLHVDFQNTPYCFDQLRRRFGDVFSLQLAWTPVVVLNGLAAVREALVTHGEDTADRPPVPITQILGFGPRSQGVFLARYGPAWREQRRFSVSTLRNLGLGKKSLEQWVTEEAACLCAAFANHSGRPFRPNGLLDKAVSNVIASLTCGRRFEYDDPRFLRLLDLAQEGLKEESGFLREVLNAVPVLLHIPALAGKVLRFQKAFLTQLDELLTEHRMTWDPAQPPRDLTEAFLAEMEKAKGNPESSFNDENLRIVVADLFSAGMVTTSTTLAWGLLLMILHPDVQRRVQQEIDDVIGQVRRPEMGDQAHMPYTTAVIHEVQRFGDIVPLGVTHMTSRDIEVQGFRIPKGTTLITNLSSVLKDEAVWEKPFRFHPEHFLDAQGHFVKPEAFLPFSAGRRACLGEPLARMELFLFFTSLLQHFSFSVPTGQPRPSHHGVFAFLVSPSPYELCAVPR

Cytochrome P450 2C9 = Cytochrome P450 2C9 (Homo sapiens, UniProt P11712); assay: Time-dependent inhibition of CYP2C9 in human liver microsomes at 10 uM using diclofenac as substrate preincubated up to 30 mins followed by NADPH generating system addition and measured after 10 mins; type: ADME; procedure, shortened: as §3
Cytochrome P450 2C9, sequence (P11712 whole entry): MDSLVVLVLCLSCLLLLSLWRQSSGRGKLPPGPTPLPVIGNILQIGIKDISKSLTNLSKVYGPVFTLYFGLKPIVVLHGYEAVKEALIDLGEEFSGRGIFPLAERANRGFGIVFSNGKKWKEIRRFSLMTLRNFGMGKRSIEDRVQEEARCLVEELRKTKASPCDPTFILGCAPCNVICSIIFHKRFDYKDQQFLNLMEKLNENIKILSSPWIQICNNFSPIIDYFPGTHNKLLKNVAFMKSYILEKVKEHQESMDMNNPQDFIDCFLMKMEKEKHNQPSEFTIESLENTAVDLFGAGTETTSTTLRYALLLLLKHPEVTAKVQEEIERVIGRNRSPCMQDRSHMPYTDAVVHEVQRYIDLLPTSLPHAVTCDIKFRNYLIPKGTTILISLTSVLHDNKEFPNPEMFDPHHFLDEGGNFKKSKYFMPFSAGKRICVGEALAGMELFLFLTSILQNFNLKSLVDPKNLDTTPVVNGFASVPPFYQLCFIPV

[7] = molecular target: T1, Bromodomain-containing protein 4; assay: Inhibition of BRD4 bromodomain 1 (unknown origin)
Procedure, shortened: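 BRD4 BD1 (His6-tagged, E. coli BL21(DE3)-expressed, Ni-NTA purified) at 10 nM with 5 nM FITC-labelled (+)-JQ1 tracer; 50 mM HEPES pH 7.4, 150 mM NaCl, 0.5 mM CHAPS, DMSO 2‰ final; graded inhibitor; 4 h dark equilibration at room temperature; fluorescence anisotropy read (ex 485/em 530 nm). IC50 from two independent experiments in duplicate, mean ± SEM.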

Cytochrome P450 2C19 = Cytochrome P450 2C19 (Homo sapiens, UniProt P33261); assay: Time-dependent inhibition of CYP2C19 in human liver microsomes at 10 uM using mephenytoin as substrate preincubated up to 30 mins followed by NADPH generating system addition and measured after 10 mins; type: ADME; procedure, shortened: as §3
MM1.S = assay: Antiproliferative activity against human MM1S cells after 72 hrs by CCK8 or SRB assay; type: functional, cell-based
Procedure, shortened: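 IC50 against MM.1S cell proliferation was taken as the mean of three independent experiments, each run in triplicate, reported with SEM.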

CYP2C9 = CYP2C9 (Homo sapiens, UniProt P11712); assay: Reversible inhibition of CYP2C9 in human liver microsomes at 10 uM using diclofenac as substrate preincubated for 5 mins followed by NADPH generating system addition and measured after 20 mins relative to control; type: ADME; conditions: probe diclofenac
Procedure, shortened: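 Human liver microsomes 0.2 mg/mL, 100 mM phosphate pH 7.4, 10 μM test compound, probe cocktail (10 μM midazolam, 100 μM testosterone, 10 μM dextromethorphan, 20 μM diclofenac, 100 μM phenacetin, 100 μM mephenytoin); organic solvent <1%; 5 min preincubation at 37 °C, started with NADPH-generating system, 20 min reaction; metabolite formation expressed relative to PBS control.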

[8] = molecular target: Bromodomain-containing protein 2 (Homo sapiens) (UniProt P25440); assay: Inhibition of BRD2 bromodomain 1 (unknown origin)

Histone acetyltransferase p300 (Homo sapiens), sequence (Q09472 whole entry): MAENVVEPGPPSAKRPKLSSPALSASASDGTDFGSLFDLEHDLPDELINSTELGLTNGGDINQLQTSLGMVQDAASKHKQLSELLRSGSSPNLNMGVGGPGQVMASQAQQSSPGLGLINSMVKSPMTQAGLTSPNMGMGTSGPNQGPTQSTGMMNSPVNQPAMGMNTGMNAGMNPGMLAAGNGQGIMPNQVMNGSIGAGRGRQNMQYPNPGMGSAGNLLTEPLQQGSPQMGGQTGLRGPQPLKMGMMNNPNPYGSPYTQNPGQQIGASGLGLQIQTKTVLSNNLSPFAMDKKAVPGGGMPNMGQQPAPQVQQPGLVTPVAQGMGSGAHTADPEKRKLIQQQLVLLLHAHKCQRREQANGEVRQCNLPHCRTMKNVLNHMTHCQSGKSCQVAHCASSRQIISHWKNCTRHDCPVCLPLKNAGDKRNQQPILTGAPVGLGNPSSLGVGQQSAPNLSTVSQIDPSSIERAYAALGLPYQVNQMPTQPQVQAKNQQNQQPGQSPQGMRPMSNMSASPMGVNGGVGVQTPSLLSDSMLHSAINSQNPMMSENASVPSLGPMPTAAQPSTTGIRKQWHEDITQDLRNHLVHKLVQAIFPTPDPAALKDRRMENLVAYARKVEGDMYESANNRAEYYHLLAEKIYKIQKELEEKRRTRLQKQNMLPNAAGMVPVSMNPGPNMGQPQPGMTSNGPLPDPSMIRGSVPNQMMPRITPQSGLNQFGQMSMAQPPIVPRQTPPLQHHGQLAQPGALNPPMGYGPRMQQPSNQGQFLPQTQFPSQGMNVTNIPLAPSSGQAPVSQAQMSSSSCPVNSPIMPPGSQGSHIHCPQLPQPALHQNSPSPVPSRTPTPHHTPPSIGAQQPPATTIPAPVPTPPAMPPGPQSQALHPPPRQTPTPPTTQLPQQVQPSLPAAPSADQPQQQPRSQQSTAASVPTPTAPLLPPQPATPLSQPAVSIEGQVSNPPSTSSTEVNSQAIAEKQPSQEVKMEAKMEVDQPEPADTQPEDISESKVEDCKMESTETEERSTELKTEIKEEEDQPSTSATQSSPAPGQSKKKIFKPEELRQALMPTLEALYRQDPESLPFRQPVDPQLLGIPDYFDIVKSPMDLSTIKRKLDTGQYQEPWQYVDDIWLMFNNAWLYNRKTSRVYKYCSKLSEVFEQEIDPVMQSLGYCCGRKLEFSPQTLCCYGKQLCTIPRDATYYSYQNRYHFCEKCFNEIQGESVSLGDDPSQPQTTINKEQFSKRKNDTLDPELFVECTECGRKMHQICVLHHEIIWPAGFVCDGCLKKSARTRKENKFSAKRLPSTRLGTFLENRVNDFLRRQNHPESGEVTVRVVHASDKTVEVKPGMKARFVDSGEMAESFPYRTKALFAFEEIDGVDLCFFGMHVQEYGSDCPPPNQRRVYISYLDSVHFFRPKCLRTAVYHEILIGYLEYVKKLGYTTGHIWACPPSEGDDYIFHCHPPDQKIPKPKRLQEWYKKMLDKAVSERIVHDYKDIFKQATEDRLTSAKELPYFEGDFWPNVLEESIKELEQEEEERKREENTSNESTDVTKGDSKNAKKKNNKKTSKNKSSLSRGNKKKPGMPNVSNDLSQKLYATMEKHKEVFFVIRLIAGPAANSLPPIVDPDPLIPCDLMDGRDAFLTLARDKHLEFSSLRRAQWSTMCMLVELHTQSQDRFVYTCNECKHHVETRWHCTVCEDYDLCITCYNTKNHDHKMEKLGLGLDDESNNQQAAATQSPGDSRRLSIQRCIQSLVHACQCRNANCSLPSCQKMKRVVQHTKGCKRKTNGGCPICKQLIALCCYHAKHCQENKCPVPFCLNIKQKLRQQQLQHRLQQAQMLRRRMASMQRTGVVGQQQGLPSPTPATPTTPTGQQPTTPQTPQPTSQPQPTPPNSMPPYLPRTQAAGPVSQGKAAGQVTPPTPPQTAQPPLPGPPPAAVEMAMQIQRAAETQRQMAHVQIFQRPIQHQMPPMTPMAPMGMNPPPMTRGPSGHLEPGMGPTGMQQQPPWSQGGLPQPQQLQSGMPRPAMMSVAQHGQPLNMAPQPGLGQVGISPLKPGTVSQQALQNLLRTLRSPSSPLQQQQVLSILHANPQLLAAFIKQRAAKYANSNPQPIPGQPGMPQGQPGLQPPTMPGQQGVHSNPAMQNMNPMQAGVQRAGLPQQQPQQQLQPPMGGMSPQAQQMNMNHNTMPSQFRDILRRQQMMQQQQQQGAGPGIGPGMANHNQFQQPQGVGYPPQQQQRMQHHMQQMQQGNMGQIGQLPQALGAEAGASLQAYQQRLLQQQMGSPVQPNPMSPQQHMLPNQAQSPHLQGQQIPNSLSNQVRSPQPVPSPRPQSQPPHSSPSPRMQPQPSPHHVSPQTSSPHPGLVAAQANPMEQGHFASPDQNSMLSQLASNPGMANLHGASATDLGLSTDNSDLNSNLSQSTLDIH

Cc1ccc(-n2c(C)nnc2-c2ccc3c(c2)N(C2CCCC2)[C@H](C)C(=O)N3C)cc1
inhibition [1]: inactive
Stability [2]: Stable
inhibition [3]: Active
TDI (Cytochrome P450 1A2): Not Active
TDI (Cytochrome P450 3A4): Not Active
Stability [4]: Stable
IC50 [5]: 5.2 nM
inhibition [6]: Active
TDI (Cytochrome P450 2D6): Not Active
TDI (Cytochrome P450 2C9): Not Active
inhibition [7]: Active
TDI (Cytochrome P450 2C19): Not Active
IC50 (MM1.S): 3.9 nM
inhibition at 20 min, 10 µM (CYP2C9): > 50%
inhibition activity call (active/inactive) [8]: Active
